Reference: ChEMBL document CHEMBL4673407, “Fragment-Based Discovery of Novel Allosteric MEK1 Binders” (ACS Med Chem Lett, 2021)

Key:
[1] = target: T1, Dual specificity mitogen-activated protein kinase kinase 1 (Homo sapiens, UniProt Q02750); assay: Binding affinity to full length biotinylated 6His/Avi-tagged/Tev-fused human MEK1 expressed in Escherichia coli in absence of AMP-PNP by SPR assay
[2] = target: T1, Dual specificity mitogen-activated protein kinase kinase 1; assay: Binding affinity to full length biotinylated 6His/Avi-tagged/Tev-fused human MEK1 expressed in Escherichia coli in presence of AMP-PNP by SPR assay
[3] = Octanol-water partition coefficient, log D of the compound at pH 7.4 by shake flask method; format: physicochemical
[4] = Intrinsic clearance in rat hepatocytes; format: ADME, cell-based, Hepatocyte
Summary of the method: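 Rat hepatocyte stability; intrinsic clearance expressed in μL/(min 1E6) cells.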

[5] = Intrinsic clearance in human liver microsomes; format: ADME, Microsome; details: read-out: CLH
Summary of the method: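 Human liver microsomal stability; intrinsic clearance expressed in μL/(min mg).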

T1 sequence (Q02750 whole entry, the tested form may be a part): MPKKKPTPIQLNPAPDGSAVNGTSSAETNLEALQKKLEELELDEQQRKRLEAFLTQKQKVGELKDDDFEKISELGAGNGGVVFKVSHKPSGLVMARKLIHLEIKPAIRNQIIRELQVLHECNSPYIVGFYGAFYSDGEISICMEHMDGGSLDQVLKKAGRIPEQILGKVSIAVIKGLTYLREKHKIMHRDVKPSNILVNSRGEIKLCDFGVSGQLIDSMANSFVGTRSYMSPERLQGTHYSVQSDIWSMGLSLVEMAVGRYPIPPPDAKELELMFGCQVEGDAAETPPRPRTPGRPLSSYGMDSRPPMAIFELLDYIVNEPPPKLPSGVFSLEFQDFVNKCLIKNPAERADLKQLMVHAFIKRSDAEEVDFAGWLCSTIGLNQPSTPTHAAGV

Row | Structure (SMILES) | logD [3] | other results
1 | O=C(CC1SCCNC1=O)Nc1ccc(Cl)c(Cl)c1 (stereo not drawn) | 2.3 | Kd [1]: 87 µM; Kd [2]: 65 µM
2 | O=C(c1cccnc1)c1cc2ccccc2[nH]1 | 2.3 | Kd [1]: 59 µM; Kd [2]: 65 µM
3 | CC(=O)Nc1ccc2c(C(F)(F)F)cc(=O)oc2c1 | 1.8 | –
4 | COc1cccc(NC(=O)CC2SCCNC2=O)c1 (stereo not drawn) | 1 | –
5 | O=C(CC1SCCNC1=O)Nc1ccccc1 (stereo not drawn) | 0.8 | –
6 | COc1ccc(NC(=O)CC2SCCNC2=O)cc1F (stereo not drawn) | 1.1 | –
7 | COc1ccc(-c2cccc(=O)[nH]2)cc1 | 1.4 | –
8 | O=C(CC1SCCNC1=O)Nc1ccc2c(c1)OCO2 (stereo not drawn) | 0.9 | –
9 | O=C(CC1SCCNC1=O)Nc1ccc(OC(F)(F)F)cc1 (stereo not drawn) | – | Kd [2]: > 1000 µM
10 | CCN(C)c1cc(-c2ccccc2O)nc2nccn12 | 2.9 | –
11 | COc1ccc(N(C)C(=O)CC2SCCNC2=O)cc1 (stereo not drawn) | – | Kd [2]: > 1000 µM
12 | COc1ccccc1NC(=O)CC1SCCNC1=O (stereo not drawn) | 0.8 | –
13 | COc1ccc(C2CC(=O)NCCS2)cc1 (stereo not drawn) | 1.6 | –
14 | O=c1[nH]ccc2nc(-c3ccccc3)cn12 | 2 | –

More lines, main results first:

Row | logD [3] | Structure (SMILES) | other results
15 | 1.8 | O=C(CC1SCCNC1=O)Nc1ccc(Cl)cc1 (stereo not drawn) | Kd [1]: 14 µM; Kd [2]: 7.4 µM
16 | 1.5 | O=C(CC1SCCNC1=O)Nc1ccc(OC(F)F)cc1 (stereo not drawn) | –
17 | 1.3 | CCOc1ccc(NC(=O)CC2SCCNC2=O)cc1 (stereo not drawn) | –
18 | 1.2 | O=C(CC1SCCNC1=O)Nc1ccc(F)cc1 (stereo not drawn) | –
19 | 0.1 | O=C(CC1SCCNC1=O)Nc1ccc(O)cc1 (stereo not drawn) | –
20 | 0.8 | COc1ccc(NC(=O)CC2SCCNC2=O)cc1 (stereo not drawn) | CLH [4]: 34 µL/min; microsomal CLint [5]: 8 µL/min/mg
